Measurements as given in ChEMBL document CHEMBL1777697, “Imidazolone-amide bridges and their effects on tubulin polymerization in cis-locked vinylogous combretastatin-A4 analogues: synthesis and biological evaluation” (Bioorg Med Chem, 2011).
The source made the active and inactive calls. No cut-off for these calls is given here.

Columns and labels:
CCRF-CEM = experiment: Cytotoxicity against human CEM cells after 72 hrs by MTT assay; type: functional, cell-based
Outline: (§1)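 Log-phase cells seeded at 40000–50000 cells/mL, attached overnight, then exposed to 10^-4–10^-9 M compound for 72 h at 37 °C, 5% CO₂. Viable cells measured by MTT, absorbance 570 nm. Triplicates in at least three independent assays; IC50 by nonlinear regression.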

MDA-MB-435 = experiment: Cytotoxicity against human MDA-MB-435 cells after 72 hrs by MTT assay; type: functional, cell-based; settings: MDA-MB-435, 72 h; outline: as §1
LoVo [1] = experiment: Cytotoxicity against human LoVo cells after 72 hrs by MTT assay; type: functional, cell-based; outline: as §1
Bos taurus = species on record: Bos taurus; experiment: Inhibition of bovine brain tubulin polymerization at 10 uM after 60 mins by turbidimetry analysis
LoVo [2] = experiment: Cell cycle arrest in human LoVo cells assessed as accumulation at G2/M phase at 5 uM after 24 hrs using propidium iodide staining by flow cytometry (reference value: 13%); type: functional
Outline: (§2)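 LOVO cells (10⁶) treated 24 h with compound; pelleted, fixed in citrate buffer, RNase A 20 min, then propidium iodide 20 min. DNA content read by flow cytometry to give percentage of cells per cycle phase, untreated cells as control.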

LoVo [3] = experiment: Cell cycle arrest in human LoVo cells assessed as accumulation at G2/M phase at 25 uM after 24 hrs using propidium iodide staining by flow cytometry relative to control; type: functional; outline: as §2

Row | inhibition (Bos taurus) | Compound | IC50 (CCRF-CEM) | IC50 (MDA-MB-435) | IC50 (LoVo [1]) | Activity (LoVo [2]) | Activity (LoVo [3])
1 |  | COc1ccc(NC(=O)c2[nH]c(=O)[nH]c2-c2cc(OC)c(OC)c(OC)c2)cc1OC | 4.19 µM | 4.87 µM | 11.9 µM |  | 
2 |  | COc1cc(-c2[nH]c(=O)[nH]c2C(=O)Nc2ccc(C)c(Cl)c2)cc(OC)c1OC | 2.11 µM | 8.34 µM | 5.46 µM |  | 
3 |  | COc1cc(-c2[nH]c(=O)[nH]c2C(=O)Nc2ccc(Cl)cc2)cc(OC)c1OC | > 200 µM | 152 µM | 110 µM |  | 
4 |  | COc1ccc(NC(=O)c2[nH]c(=O)[nH]c2-c2cc(OC)c(OC)c(OC)c2)cc1 | 2.3 µM | 17.4 µM | 35.6 µM |  | 
5 |  | COc1cc(-c2[nH]c(=O)[nH]c2C(=O)Nc2cccc(Cl)c2)cc(OC)c1OC | 4.8 µM | 4.77 µM | 3.62 µM |  | 
6 |  | COc1cc(-c2[nH]c(=O)[nH]c2C(=O)Nc2cc(C)cc(C)c2)cc(OC)c1OC | 19.4 µM | 33.8 µM | 23.4 µM |  | 
7 |  | COc1cc(-c2[nH]c(=O)[nH]c2C(=O)Nc2cccc([N+](=O)[O-])c2)cc(OC)c1OC | > 200 µM | 44.2 µM | 35 µM |  | 
8 |  | COc1cc2c(c(OC)c1OC)-c1ccc(OC)c(=O)cc1[C@@H](NC(C)=O)CC2 [COLCHICINE] | 0.0172 µM | 0.0073 µM | 0.101 µM |  | 
9 | Active | COc1cc(-c2[nH]c(=O)[nH]c2C(=O)Nc2ccc(C)cc2)cc(OC)c1OC | 0.24 µM | 0.63 µM | 4.67 µM |  | 
10 |  | COc1cc(-c2[nH]c(=O)[nH]c2C(=O)Nc2ccc(Cl)c(Cl)c2)cc(OC)c1OC | 12.1 µM | 19.2 µM | 4.93 µM |  | 
11 | inactive | COc1ccc(NC(=O)c2[nH]c(=O)[nH]c2-c2cc(OC)c(OC)c(OC)c2)cc1[N+](=O)[O-] | > 200 µM | > 240 µM | 43.9 µM |  | 
12 | Active | COc1cc(-c2[nH]c(=O)[nH]c2C(=O)Nc2cccc(C)c2)cc(OC)c1OC | 0.18 µM | 0.76 µM | 0.62 µM |  | 
13 |  | COc1cc(-c2[nH]c(=O)[nH]c2C(=O)Nc2cccc3ccccc23)cc(OC)c1OC | 11.9 µM | 9.32 µM | 3.46 µM |  | 
14 |  | COc1cc(-c2[nH]c(=O)[nH]c2C(=O)Nc2ccccc2)cc(OC)c1OC | 45.9 µM | 40.4 µM | 77.6 µM |  | 
15 |  | COc1cc(-c2[nH]c(=O)[nH]c2C(=O)Nc2ccc(C(C)(C)C)cc2)cc(OC)c1OC | 38.8 µM | 32.2 µM | 34 µM |  | 
16 | Active | COc1ccc(NC(=O)c2[nH]c(=O)[nH]c2-c2cc(OC)c(OC)c(OC)c2)cc1N | 0.33 µM | 0.62 µM | 3.4 µM | 28% | 74%
